molecular target: Histone deacetylase; type: protein assay, Homo sapiens; conditions: not given

| IC50 [nM] | Compound |
| --- | --- |
| 1400 | Cc1c2ccc(N(C)c3ccnc(Nc4ccc(/C=C/C(=O)NO)cc4)n3)cc2nn1C |
| 17 | Cc1c2ccc(N(C)c3ccnc(Nc4ccc(C(=O)NCCCCCC(=O)NO)cc4)n3)cc2nn1C |
| > 20000 | Cc1c2ccc(N(C)c3ccnc(Nc4ccc(C(=O)NCCC(=O)NO)cc4)n3)cc2nn1C |
| > 20000 | Cc1ccc(Nc2nccc(N(C)c3ccc4c(C)n(C)nc4c3)n2)cc1C(=O)NO |
| 820 | Cc1ccc(Nc2nccc(N(C)c3ccc4c(C)n(C)nc4c3)n2)cc1C(=O)NCCCCCC(=O)NO |
| 180 | Cc1c2ccc(N(C)c3ccnc(Nc4cccc(C(=O)NCCCCCC(=O)NO)c4)n3)cc2nn1C |

molecular target: Vascular endothelial growth factor receptor 2 (Homo sapiens, UniProt P35968); assay: Inhibition of VEGFR-2 (unknown origin) at 0.2 uM after 40 mins by kinase-Glo assay relative to control; conditions: not given
Sequence (P35968 whole entry): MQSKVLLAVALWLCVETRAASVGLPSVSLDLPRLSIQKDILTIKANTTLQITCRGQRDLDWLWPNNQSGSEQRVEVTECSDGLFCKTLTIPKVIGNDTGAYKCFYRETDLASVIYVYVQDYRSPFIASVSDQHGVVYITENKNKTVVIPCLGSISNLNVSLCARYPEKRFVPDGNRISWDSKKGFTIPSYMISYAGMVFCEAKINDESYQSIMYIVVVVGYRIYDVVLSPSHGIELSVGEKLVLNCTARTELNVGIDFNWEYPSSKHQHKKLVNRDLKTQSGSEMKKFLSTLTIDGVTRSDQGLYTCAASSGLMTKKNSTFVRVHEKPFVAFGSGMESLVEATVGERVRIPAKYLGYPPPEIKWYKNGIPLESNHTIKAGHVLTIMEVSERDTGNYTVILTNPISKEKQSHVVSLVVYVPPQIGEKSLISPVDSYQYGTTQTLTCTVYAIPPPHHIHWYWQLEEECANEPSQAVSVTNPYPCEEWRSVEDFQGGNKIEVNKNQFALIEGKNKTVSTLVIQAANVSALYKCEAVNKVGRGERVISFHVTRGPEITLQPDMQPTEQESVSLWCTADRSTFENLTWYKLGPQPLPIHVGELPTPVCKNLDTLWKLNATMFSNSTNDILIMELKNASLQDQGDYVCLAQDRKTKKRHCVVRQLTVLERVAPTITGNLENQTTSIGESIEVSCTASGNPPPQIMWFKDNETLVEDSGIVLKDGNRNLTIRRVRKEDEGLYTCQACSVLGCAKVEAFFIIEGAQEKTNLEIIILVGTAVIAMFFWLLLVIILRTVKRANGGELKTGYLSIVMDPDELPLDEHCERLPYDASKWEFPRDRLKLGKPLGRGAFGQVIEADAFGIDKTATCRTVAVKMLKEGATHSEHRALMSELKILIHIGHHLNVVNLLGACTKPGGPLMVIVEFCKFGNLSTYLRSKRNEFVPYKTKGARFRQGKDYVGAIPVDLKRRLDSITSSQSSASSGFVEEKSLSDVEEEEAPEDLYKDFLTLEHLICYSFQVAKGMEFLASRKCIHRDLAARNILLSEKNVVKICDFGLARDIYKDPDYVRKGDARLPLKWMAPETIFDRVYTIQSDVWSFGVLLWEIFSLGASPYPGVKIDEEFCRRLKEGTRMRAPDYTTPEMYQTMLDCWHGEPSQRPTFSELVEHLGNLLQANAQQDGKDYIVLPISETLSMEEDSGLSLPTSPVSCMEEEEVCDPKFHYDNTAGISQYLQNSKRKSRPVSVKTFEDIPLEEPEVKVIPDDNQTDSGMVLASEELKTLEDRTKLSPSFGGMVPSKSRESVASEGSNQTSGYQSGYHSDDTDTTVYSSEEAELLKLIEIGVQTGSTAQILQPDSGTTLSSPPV
In short: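 VEGFR-2 tested at a single 200 nM concentration in a Kinase-Glo assay. Compound, kinase, substrate and ATP incubated 40 min at room temperature, then Kinase-Glo reagent added for 15 min and luminescence read. Inhibition rate reported. Replicates n ≥ 2.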

| inhibition [%] | Compound |
| --- | --- |
| 95 | Cc1c2ccc(N(C)c3ccnc(Nc4ccc(/C=C/C(=O)NO)cc4)n3)cc2nn1C |
| 98 | Cc1c2ccc(N(C)c3ccnc(Nc4ccc(C(=O)NCCCCCC(=O)NO)cc4)n3)cc2nn1C |
| 99 | Cc1c2ccc(N(C)c3ccnc(Nc4ccc(C(=O)NCCC(=O)NO)cc4)n3)cc2nn1C |
| 74 | Cc1ccc(Nc2nccc(N(C)c3ccc4c(C)n(C)nc4c3)n2)cc1C(=O)NO |
| 87 | Cc1ccc(Nc2nccc(N(C)c3ccc4c(C)n(C)nc4c3)n2)cc1C(=O)NCCCCCC(=O)NO |
| 90 | Cc1c2ccc(N(C)c3ccnc(Nc4cccc(C(=O)NCCCCCC(=O)NO)c4)n3)cc2nn1C |

tested on: HT-29; assay: Antiproliferative activity against human HT-29 cells after 72 hrs by MTT assay; type: functional, cell-based; conditions: HT-29, 72 h

| IC50 [nM] | Compound |
| --- | --- |
| 2960 | Cc1c2ccc(N(C)c3ccnc(Nc4ccc(/C=C/C(=O)NO)cc4)n3)cc2nn1C |

tested on: ACHN; assay: Antiproliferative activity against human ACHN cells after 72 hrs by MTT assay; type: functional, cell-based; conditions: not given

| IC50 [nM] | Compound |
| --- | --- |
| 3850 | Cc1c2ccc(N(C)c3ccnc(Nc4ccc(/C=C/C(=O)NO)cc4)n3)cc2nn1C |

tested on: AGS; assay: Antiproliferative activity against human AGS cells after 72 hrs by MTT assay; type: functional, cell-based; conditions: not given

| IC50 [nM] | Compound |
| --- | --- |
| > 5000 | Cc1c2ccc(N(C)c3ccnc(Nc4ccc(/C=C/C(=O)NO)cc4)n3)cc2nn1C |

tested on: HeLa; assay: Antiproliferative activity against human HeLa cells after 72 hrs by MTT assay; type: functional, cell-based; conditions: not given

| IC50 [nM] | Compound |
| --- | --- |
| 4930 | Cc1c2ccc(N(C)c3ccnc(Nc4ccc(/C=C/C(=O)NO)cc4)n3)cc2nn1C |

tested on: PC-3; assay: Antiproliferative activity against human PC3 cells after 72 hrs by MTT assay; type: functional, cell-based; conditions: PC-3, 72 h

| IC50 [nM] | Compound |
| --- | --- |
| 1600 | Cc1c2ccc(N(C)c3ccnc(Nc4ccc(/C=C/C(=O)NO)cc4)n3)cc2nn1C |
| > 5000 | Cc1c2ccc(N(C)c3ccnc(Nc4ccc(C(=O)NCCCCCC(=O)NO)cc4)n3)cc2nn1C |

tested on: MDA-MB-231; assay: Antiproliferative activity against human MDA-MB-231 cells after 72 hrs by MTT assay; type: functional, cell-based; conditions: MDA-MB-231, 72 h

| IC50 [nM] | Compound |
| --- | --- |
| 2590 | Cc1c2ccc(N(C)c3ccnc(Nc4ccc(/C=C/C(=O)NO)cc4)n3)cc2nn1C |

tested on: HT-1080; assay: Antiproliferative activity against human HT1080 cells after 72 hrs by MTT assay; type: functional, cell-based; conditions: HT-1080, 72 h

| IC50 [nM] | Compound |
| --- | --- |
| 3250 | Cc1c2ccc(N(C)c3ccnc(Nc4ccc(/C=C/C(=O)NO)cc4)n3)cc2nn1C |
| > 5000 | Cc1c2ccc(N(C)c3ccnc(Nc4ccc(C(=O)NCCCCCC(=O)NO)cc4)n3)cc2nn1C |

tested on: KG-1; assay: Antiproliferative activity against human KG1 cells after 72 hrs by MTT assay; type: functional, cell-based; conditions: KG-1, 72 h

| Compound | IC50 [nM] |
| --- | --- |
| Cc1c2ccc(N(C)c3ccnc(Nc4ccc(/C=C/C(=O)NO)cc4)n3)cc2nn1C | 1020 |
| Cc1c2ccc(N(C)c3ccnc(Nc4ccc(C(=O)NCCCCCC(=O)NO)cc4)n3)cc2nn1C | 2310 |

tested on: HEL; assay: Antiproliferative activity against human HEL cells after 72 hrs by MTT assay; type: functional, cell-based; conditions: not given

| Compound | IC50 [nM] |
| --- | --- |
| Cc1c2ccc(N(C)c3ccnc(Nc4ccc(/C=C/C(=O)NO)cc4)n3)cc2nn1C | 750 |
| Cc1c2ccc(N(C)c3ccnc(Nc4ccc(C(=O)NCCCCCC(=O)NO)cc4)n3)cc2nn1C | 2560 |

tested on: MOLT-4; assay: Antiproliferative activity against human MOLT4 cells after 72 hrs by MTT assay; type: functional, cell-based; conditions: MOLT-4, 72 h

| IC50 [nM] | Compound |
| --- | --- |
| 590 | Cc1c2ccc(N(C)c3ccnc(Nc4ccc(/C=C/C(=O)NO)cc4)n3)cc2nn1C |
| 600 | Cc1c2ccc(N(C)c3ccnc(Nc4ccc(C(=O)NCCCCCC(=O)NO)cc4)n3)cc2nn1C |

tested on: K562; assay: Antiproliferative activity against human K562 cells after 72 hrs by MTT assay; type: functional, cell-based; conditions: K562, 72 h

| IC50 [nM] | Compound |
| --- | --- |
| 1660 | Cc1c2ccc(N(C)c3ccnc(Nc4ccc(/C=C/C(=O)NO)cc4)n3)cc2nn1C |
| 2890 | Cc1c2ccc(N(C)c3ccnc(Nc4ccc(C(=O)NCCCCCC(=O)NO)cc4)n3)cc2nn1C |

molecular target: Histone deacetylase 2 (Homo sapiens, UniProt Q92769); conditions: not given
Sequence (Q92769 whole entry): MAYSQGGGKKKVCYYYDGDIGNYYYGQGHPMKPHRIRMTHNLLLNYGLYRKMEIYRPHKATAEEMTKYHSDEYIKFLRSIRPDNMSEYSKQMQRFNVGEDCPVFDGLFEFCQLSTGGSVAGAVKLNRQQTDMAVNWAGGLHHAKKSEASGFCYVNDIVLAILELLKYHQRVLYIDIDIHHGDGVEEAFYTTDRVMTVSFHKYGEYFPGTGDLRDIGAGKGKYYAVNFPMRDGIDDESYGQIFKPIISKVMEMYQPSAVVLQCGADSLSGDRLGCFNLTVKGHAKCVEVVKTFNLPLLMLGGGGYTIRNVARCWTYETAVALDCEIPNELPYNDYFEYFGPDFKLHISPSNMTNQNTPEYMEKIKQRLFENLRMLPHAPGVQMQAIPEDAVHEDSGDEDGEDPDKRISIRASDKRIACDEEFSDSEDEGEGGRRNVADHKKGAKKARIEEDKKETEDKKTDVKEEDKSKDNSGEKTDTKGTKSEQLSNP

| IC50 [nM] | Compound |
| --- | --- |
| 5300 | Cc1c2ccc(N(C)c3ccnc(Nc4ccc(/C=C/C(=O)NO)cc4)n3)cc2nn1C |

molecular target: Protein deacetylase HDAC6 (Homo sapiens, UniProt Q9UBN7); assay: Inhibition of HDAC6 (unknown origin) using fluorogenic Boc-Lys(acetyl)-AMC as substrate preincubated for 5 mins followed by substrate addition measured after 30 mins by fluorescence-based assay; conditions: not given
Sequence (Q9UBN7 whole entry): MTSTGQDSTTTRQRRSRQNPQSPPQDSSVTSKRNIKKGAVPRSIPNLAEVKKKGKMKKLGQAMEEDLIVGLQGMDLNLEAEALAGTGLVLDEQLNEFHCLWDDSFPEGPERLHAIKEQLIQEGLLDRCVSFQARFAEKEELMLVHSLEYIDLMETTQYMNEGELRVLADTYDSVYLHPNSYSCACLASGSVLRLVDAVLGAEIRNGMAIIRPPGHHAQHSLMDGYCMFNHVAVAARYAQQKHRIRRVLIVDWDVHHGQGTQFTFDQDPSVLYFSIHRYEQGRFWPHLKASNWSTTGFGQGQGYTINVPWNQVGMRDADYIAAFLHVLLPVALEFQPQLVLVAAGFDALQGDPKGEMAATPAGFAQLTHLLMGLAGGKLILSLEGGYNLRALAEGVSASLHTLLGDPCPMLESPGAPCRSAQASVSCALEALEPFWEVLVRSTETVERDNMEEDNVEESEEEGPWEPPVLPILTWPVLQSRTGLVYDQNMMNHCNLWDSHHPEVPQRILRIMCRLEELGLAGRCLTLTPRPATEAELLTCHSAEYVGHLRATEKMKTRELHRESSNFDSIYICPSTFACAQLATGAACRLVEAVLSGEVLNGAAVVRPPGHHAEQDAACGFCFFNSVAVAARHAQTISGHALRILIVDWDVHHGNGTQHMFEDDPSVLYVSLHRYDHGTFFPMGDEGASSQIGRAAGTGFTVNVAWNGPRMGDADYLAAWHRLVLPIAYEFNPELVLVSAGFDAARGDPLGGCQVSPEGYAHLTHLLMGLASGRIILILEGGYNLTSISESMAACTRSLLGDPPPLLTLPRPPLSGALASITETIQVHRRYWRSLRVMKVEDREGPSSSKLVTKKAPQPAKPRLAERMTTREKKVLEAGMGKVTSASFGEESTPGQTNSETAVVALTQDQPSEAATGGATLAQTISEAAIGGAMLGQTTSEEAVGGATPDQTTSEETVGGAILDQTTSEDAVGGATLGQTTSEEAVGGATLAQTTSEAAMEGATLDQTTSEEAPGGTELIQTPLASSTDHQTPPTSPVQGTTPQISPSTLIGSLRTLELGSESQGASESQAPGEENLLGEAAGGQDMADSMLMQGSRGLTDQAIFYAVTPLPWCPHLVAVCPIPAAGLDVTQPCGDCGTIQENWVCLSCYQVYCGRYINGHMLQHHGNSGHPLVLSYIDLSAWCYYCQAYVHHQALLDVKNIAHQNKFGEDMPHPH

| IC50 [nM] | Compound |
| --- | --- |
| 1030 | Cc1c2ccc(N(C)c3ccnc(Nc4ccc(/C=C/C(=O)NO)cc4)n3)cc2nn1C |

molecular target: Histone deacetylase 8 (Homo sapiens, UniProt Q9BY41); assay: Inhibition of HDAC8 (unknown origin) using fluorogenic Boc-Lys(trifluoroacetyl)-AMC as substrate preincubated for 5 mins followed by substrate addition measured after 30 mins by fluorescence-based assay; conditions: not given
Sequence (Q9BY41 whole entry): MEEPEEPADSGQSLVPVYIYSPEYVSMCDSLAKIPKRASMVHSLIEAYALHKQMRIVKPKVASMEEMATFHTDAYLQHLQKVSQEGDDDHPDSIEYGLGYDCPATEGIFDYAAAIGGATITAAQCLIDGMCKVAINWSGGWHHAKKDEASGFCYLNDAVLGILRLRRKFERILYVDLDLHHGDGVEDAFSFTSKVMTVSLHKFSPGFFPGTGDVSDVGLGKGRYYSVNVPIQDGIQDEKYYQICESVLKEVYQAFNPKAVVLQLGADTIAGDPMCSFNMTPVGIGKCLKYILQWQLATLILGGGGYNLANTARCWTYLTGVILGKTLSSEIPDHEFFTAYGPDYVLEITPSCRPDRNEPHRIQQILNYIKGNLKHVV

| IC50 [nM] | Compound |
| --- | --- |
| 2890 | Cc1c2ccc(N(C)c3ccnc(Nc4ccc(/C=C/C(=O)NO)cc4)n3)cc2nn1C |
